The values below come from the array DNA melting data of Ke et al. (doi:10.1101/2024.01.08.574731).

Data set [1] in a line: folding enthalpy; higher = less favourable; fluorescence melt of hairpins on a sequencing array, two-state fit. To be noted: sodium 0.088 M. In a few lines:
(§1)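 Two-state fits, bootstrapped, provided melting temperature and folding enthalpy from Cy3 fluorescence normalised to pre-quench Cy3 and to control constructs. Library hairpins with annealed Cy3 and quencher oligos were imaged on a sequenced MiSeq flow cell in 50 mM Na-HEPES pH 8.0, 25 mM NaCl, at 2.5 °C intervals up to 60 °C. Four replicates were combined with inverse-variance weighting. A 9.35 °C upward shift was applied to fitted temperatures to match UV melts.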

The nature of data set [2]: melting temperature; fluorescence melt of hairpins on a sequencing array, two-state fit, raised by 9.35 °C to match UV melts. To be noted: sodium 0.088 M. The procedure, abridged:
as §1

In the case of GCCTGAGAAATCAGGC ((((((....)))))), the folding enthalpy in data set [1] was -164 kJ/mol. Moreover, in data set [2], the Tm is 62.5 °C.

With GGAGCCGAAAGGCATTCC ((((((....)))..))), the folding enthalpy in data set [1] is -43.3 kJ/mol. Besides, in data set [2], the Tm turned out to be 33.1 °C.

In the case of GAGGGCGAAAGCCCACTC ((((((....)))..))), in data set [1], the folding enthalpy is -44.2 kJ/mol. In data set [2], the Tm turned out to be 55.6 °C.

Turning to GCTGCAGGAAACCGCAAC (.(((.(....).))).), the folding enthalpy in data set [1] was -61.1 kJ/mol. Moreover, the Tm in data set [2] is 27.3 °C.

For GTAAGGGGAAACCCTTAC (((((((....))))))), the folding enthalpy in data set [1] was -177 kJ/mol. Besides, the Tm in data set [2] was 54.8 °C.

Turning to GCCCACCGAAAGGTTGGC (((.(((....))).))), the folding enthalpy in data set [1] was -178 kJ/mol. In addition, the Tm in data set [2] worked out at 55.3 °C.

Turning to GTAAACGGAAACGCTTAC ((((.((....)).)))), the folding enthalpy in data set [1] is -124 kJ/mol. In addition, the Tm in data set [2] is 37.1 °C.

For the sequence GCGGGATCCGC ((((...)))), the folding enthalpy in data set [1] was -71.8 kJ/mol. Also, the Tm in data set [2] came to 59.2 °C.

With GATCGGACCCCCGATC ((((((....)))))), the folding enthalpy in data set [1] was -138 kJ/mol. Further, in data set [2], the Tm came out at 54.7 °C.

As for GGAAAACGAAAGTTATCC (((.(((....))).))), the folding enthalpy in data set [1] is -124 kJ/mol. In addition, the Tm in data set [2] is 37 °C.

Regarding GATCGGCGGGCCGATC ((((((....)))))), in data set [1], the folding enthalpy is -163 kJ/mol. In addition, in data set [2], the Tm turned out to be 66.9 °C.

Take GCCCTTCGAAAGAAAGGC (((.(((....))).))): the folding enthalpy in data set [1] is -119 kJ/mol. Moreover, the Tm in data set [2] was 45.1 °C.

On to GGTACCCGAAAGGGACC (((.(((....)))))), for which, in data set [1], the folding enthalpy is -108 kJ/mol. In addition, in data set [2], the Tm was found to be 54.5 °C.

Regarding CGGTCGGAAACGATCCCG ((((((....)))..))), in data set [1], the folding enthalpy was -74.8 kJ/mol. Moreover, the Tm in data set [2] was 34.9 °C.

In the case of GCCGTGCGAAAGCGCTGC ((.(.((....)).).)), the folding enthalpy in data set [1] was -81.9 kJ/mol. In addition, the Tm in data set [2] amounted to 49 °C.

GAATACGAAAGTATATTC ((((((....)))..))): the folding enthalpy in data set [1] is -66.7 kJ/mol. For the same sequence, the Tm in data set [2] was determined as 26.8 °C.

As to GTCGTTGGAAACAGCGAC ((((.((....)).)))), the folding enthalpy in data set [1] is -157 kJ/mol. In data set [2], the Tm worked out at 52.4 °C.

Consider GGCATCGCGAAAGCGGCC (((..(((....)))))), for which, in data set [1], the folding enthalpy was -72.8 kJ/mol. Moreover, in data set [2], the Tm came to 54.9 °C.

For GGGGGTGGAAACGCCCCC (((((.(....).))))), the folding enthalpy in data set [1] is -121 kJ/mol. Further, the Tm in data set [2] is 66.9 °C.

In the case of GGTGCACGAAAGTGAACC (((.(((....))).))), the folding enthalpy in data set [1] was -148 kJ/mol. Moreover, the Tm in data set [2] amounted to 61.4 °C.

In the case of GACATGGGAAACCGTGTC ((((.((....)).)))), the folding enthalpy in data set [1] is -129 kJ/mol. For the same sequence, the Tm in data set [2] was 52.1 °C.

As for GTACGGACGAAAGTCTAC (((..(((....)))))), in data set [1], the folding enthalpy is -42.6 kJ/mol. Besides, in data set [2], the Tm was determined as 31 °C.

Consider GGGCACGAAAGTGGGCCC ((((((....)))..))), for which the folding enthalpy in data set [1] was -133 kJ/mol. The Tm in data set [2] worked out at 58.4 °C.

For the sequence GTAGGACCGAAAGGTTAC (((..(((....)))))), the folding enthalpy in data set [1] is -53 kJ/mol. Also, the Tm in data set [2] was found to be 28.5 °C.

As for GATCCTCTTCAGGATC ((((((....)))))), in data set [1], the folding enthalpy was -160 kJ/mol. For the same sequence, the Tm in data set [2] turned out to be 51.3 °C.

As to GAGTGTGGAAACATACTC ((((.((....)).)))), the folding enthalpy in data set [1] is -133 kJ/mol. Further, in data set [2], the Tm worked out at 45.9 °C.

For GATCCCAAAGGGATC ((((((...)))))), in data set [1], the folding enthalpy was -148 kJ/mol. For the same sequence, in data set [2], the Tm came to 65.5 °C.

In the case of GATCTGACCCAGATC ((((((...)))))), in data set [1], the folding enthalpy is -156 kJ/mol. Moreover, the Tm in data set [2] worked out at 47.7 °C.

Turning to GCGGATTACCGC ((((....)))), the folding enthalpy in data set [1] is -83.6 kJ/mol. The Tm in data set [2] came to 54.9 °C.

Regarding GGACTTCGAAAGAAATCC (((.(((....))).))), in data set [1], the folding enthalpy is -112 kJ/mol. Besides, the Tm in data set [2] was 37.3 °C.

Regarding GGGGTGGGAAACCACCTC (.(((((....))))).), the folding enthalpy in data set [1] was -67.6 kJ/mol. Moreover, in data set [2], the Tm worked out at 55.2 °C.

On to GAGCTCGGAAACGAACCC (.(.(((....))).).), for which the folding enthalpy in data set [1] was -18.5 kJ/mol. Besides, the Tm in data set [2] came to 19.5 °C.

Regarding GCGTTCGGAAACGAGTGC ((..(((....)))..)), the folding enthalpy in data set [1] is -107 kJ/mol. In addition, the Tm in data set [2] amounted to 41.8 °C.

Regarding GGTAATACGAAAGTAACC (((..(((....)))))), the folding enthalpy in data set [1] was -40.3 kJ/mol. For the same sequence, in data set [2], the Tm was found to be 22.7 °C.

As for GCGGCTATCCGC ((((....)))), the folding enthalpy in data set [1] is -84.2 kJ/mol. For the same sequence, the Tm in data set [2] worked out at 61.2 °C.

As for CATCAGAAATGATG (((((....))))), the folding enthalpy in data set [1] was -77.7 kJ/mol. Also, the Tm in data set [2] came to 41.7 °C.

Turning to GGCGCAGGAAACCGCGCC (((((.(....).))))), the folding enthalpy in data set [1] is -156 kJ/mol. For the same sequence, the Tm in data set [2] is 68.8 °C.

On to GCGTCGTACGC ((((...)))), for which the folding enthalpy in data set [1] is -76.6 kJ/mol. Moreover, the Tm in data set [2] stood at 65.6 °C.

For the sequence GATATTGGAAACAGTATC ((((.((....)).)))), the folding enthalpy in data set [1] is -51.2 kJ/mol. Moreover, in data set [2], the Tm came out at 34.3 °C.

Turning to GCTACGCGAAAGCATCGC ((.(.((....)).).)), in data set [1], the folding enthalpy was -39.7 kJ/mol. Further, in data set [2], the Tm came to 30.7 °C.

Take GATCAGAAATCTGATC ((((((....)))))): the folding enthalpy in data set [1] was -147 kJ/mol. In addition, in data set [2], the Tm was 46 °C.

On to GTTGCTGGAAACAACAAC ((((.((....)).)))), for which the folding enthalpy in data set [1] was -122 kJ/mol. Besides, the Tm in data set [2] is 38.8 °C.

On to GCGGGGCGAAAGCACAGC ((.(.((....)).).)), for which the folding enthalpy in data set [1] is -133 kJ/mol. In addition, in data set [2], the Tm turned out to be 65.4 °C.

With GTGTTACGAAAGTAGCAC (((.(((....))).))), in data set [1], the folding enthalpy is -149 kJ/mol. Besides, the Tm in data set [2] stood at 53.9 °C.

For the sequence GTACTTACGAAAGTATAC (((..(((....)))))), the folding enthalpy in data set [1] was -27.5 kJ/mol. Also, the Tm in data set [2] is 16.2 °C.

Take GCTACCGAAAGGTATAGC ((((((....)))..))): the folding enthalpy in data set [1] was -76.1 kJ/mol. For the same sequence, the Tm in data set [2] worked out at 44.4 °C.

As for GCCGTAACGAAAGTTGGC (((..(((....)))))), in data set [1], the folding enthalpy is -87.5 kJ/mol. Also, in data set [2], the Tm turned out to be 49.4 °C.

Turning to GTTCCCGAAAGGGCAAAC ((((((....)))..))), the folding enthalpy in data set [1] is -40.3 kJ/mol. For the same sequence, the Tm in data set [2] is 28.9 °C.

For the sequence GAATGCGGAAACGTGTTC (((..((....))..))), the folding enthalpy in data set [1] was -133 kJ/mol. Also, in data set [2], the Tm was 40.3 °C.

Consider CGGAACGGAAACGTACCG (((.(((....))).))), for which the folding enthalpy in data set [1] was -182 kJ/mol. The Tm in data set [2] amounted to 49.7 °C.

On to GTGCCGGCGAAAGCCCAC (((..(((....)))))), for which, in data set [1], the folding enthalpy was -28.5 kJ/mol. In addition, the Tm in data set [2] amounted to 59.9 °C.

For the sequence GCTACAGGAAACTGTAAC (.(((((....))))).), in data set [1], the folding enthalpy was -53.5 kJ/mol. Besides, in data set [2], the Tm amounted to 30.3 °C.

In the case of GACACCGAAAGGTGAGTC ((((((....)))..))), the folding enthalpy in data set [1] was -39.2 kJ/mol. Further, the Tm in data set [2] was 37.3 °C.

Turning to GTGCAGGGAAACTTGCGC (.(((.(....).))).), in data set [1], the folding enthalpy is -130 kJ/mol. Further, the Tm in data set [2] stood at 42 °C.

As to GTGTCCGAAAGGATCCAC ((((((....)))..))), in data set [1], the folding enthalpy was -43.6 kJ/mol. Also, the Tm in data set [2] was determined as 32.7 °C.
